Compound activity (PubChem BioAssay)
Only some compounds are listed: those with a hit (about 2.9% of all), similar ones and a draw of the others.
HTRA1 inh: HTRA1 (human) protease inhibition. Q92743. recombinant HTRA1, FP-rhodamine activity-based probe, fluorescence polarization. inhibition, % at 5.96 µM. 340,000 tested, 0.5% active; in the data active = inhibition above about 36%;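 note: 0% = enzyme with DMSO and 100% = wells lacking enzyme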
PAD4 inh: PAD4 (human) enzyme inhibition | inhibition, % at 6.36 µM | Q9UM07 | 330,000 tested, 0.41% active | AID 485272 | recombinant PAD4, RCA probe fluorescence polarization;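 active = percent inhibition above a cutoff equal to the mean of all tested compounds plus 3 SD, cut at about 15% in these data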;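 note: 0% = PAD4 with RCA probe and DMSO and 100% = probe without PAD4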
Target sequence (Q9UM07 whole entry, looked up): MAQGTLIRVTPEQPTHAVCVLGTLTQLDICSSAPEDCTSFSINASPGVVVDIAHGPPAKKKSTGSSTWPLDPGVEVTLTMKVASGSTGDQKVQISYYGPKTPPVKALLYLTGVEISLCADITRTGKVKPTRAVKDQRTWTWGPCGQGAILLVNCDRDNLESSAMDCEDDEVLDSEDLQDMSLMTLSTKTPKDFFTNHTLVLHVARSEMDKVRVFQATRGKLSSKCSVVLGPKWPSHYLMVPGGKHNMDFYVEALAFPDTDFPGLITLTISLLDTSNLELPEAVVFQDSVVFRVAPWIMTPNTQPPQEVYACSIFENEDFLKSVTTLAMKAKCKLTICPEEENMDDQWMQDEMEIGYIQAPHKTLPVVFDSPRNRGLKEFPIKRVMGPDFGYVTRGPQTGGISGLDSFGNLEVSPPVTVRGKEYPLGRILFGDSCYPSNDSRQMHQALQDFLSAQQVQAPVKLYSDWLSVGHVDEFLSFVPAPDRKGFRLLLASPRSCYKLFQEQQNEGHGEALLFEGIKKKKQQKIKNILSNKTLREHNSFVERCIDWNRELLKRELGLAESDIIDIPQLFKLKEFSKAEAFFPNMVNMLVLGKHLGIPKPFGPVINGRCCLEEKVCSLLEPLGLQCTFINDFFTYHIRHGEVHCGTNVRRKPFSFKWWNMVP
TCR CD3 inh: inhibitors of human TCR-CD3 interaction. TAMRA-labeled TCR probe fluorescence, biochemical. inhibition, % at 9.4 µM. 360,000 tested, 0.37% active; in the data active = inhibition above about 19%;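 note: recombinant mutant TCR 2C K166C tagged with TAMRA read by polarization; 0% = receptor in buffer alone and 100% = receptor with positive control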
PRMT1 inh: blocks human protein arginine methyltransferase 1; Q99873; recombinant PRMT1, activity-based probe fluorescence polarization; inhibition, % at 2.79 µM; 370,000 tested, 1.3% active; AID 652257;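 active = inhibition above about 21% made by adding two undisclosed values, limit read from the data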
ABHD4 inh: ABHD4 (mouse) inhibition, primary FP screen; purified mABHD4, FP-Rh probe fluorescence polarization; inhibition, % at 8.92 µM; 370,000 tested, 0.54% active; AID 720543;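 active = inhibition exceeding the mean over every tested compound plus 3 SD, cut at about 30% in these data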;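 note: 0% = plate median of compound wells and 100% = S159A mutant with DMSO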
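Material: mouse ABHD4 enzyme, wild type; Benchmarks: S159A mutant high control, sample median low control; Buffer or medium: HEPES pH 7.0, NaCl, Pluronic buffer; Signal: fluorescence polarization; Read-out: percent inhibition of probe binding, normalized to plate controls; Timing: pre-incubation 45 min, probe exposure 60 min, at 25 °C; Dosing: 8.92 µM, single dose.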
SIAE inh: inhibitors of human sialic acid acetylesterase SIAE; Q9HAT2; SIAE FP-Rh probe binding, fluorescence polarization; inhibition, % at 9.66 µM; 370,000 tested, 0.69% active; AID 1053197;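 active = inhibition above a cutoff: mean of compounds within the control limits plus 3 SD of those, cut at about 17% in these data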;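 note: 0% = plate median of compound wells and 100% = probe without SIAE protein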
PRMT1 confirm: confirmation of human PRMT1 inhibitors; recombinant His-PRMT1, activity-based probe fluorescence polarization; inhibition, % at 2.79 µM; shares compounds with PRMT1 inh; 3,300 tested, 42% active; AID 687036;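 active = mean inhibition across replicates above the hit cutoff derived for the earlier primary screen, cut at about 22% in these data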
The depositor's hits bear a star; nt = no result given.

SMILES	HTRA1 inh	PAD4 inh	TCR CD3 inh	PRMT1 inh	ABHD4 inh	SIAE inh	PRMT1 confirm
COc1ccc(NC(=O)C2C3C=CC(O3)C2C(=O)O)cc1 (centres undefined)	8	1	-8	36*	5	13	8
Cc1cc(NC(=O)c2ccc3nc(C)sc3c2)no1	8	-5	-7	31*	-10	-1	-3
CCn1ccc(C(=O)NC2C(=O)N3C(C(=O)O)=C(C)CSC23)n1 (centres undefined)	3	2	7	7	-3	-2	nt
C=CCn1c(Sc2ncc([N+](=O)[O-])s2)n[nH]c1=O	5	0	-3	75*	7	7	61*
C#CCCCN([C@H](C(=O)OC)C(C)C)S(=O)(=O)c1ccc(F)cc1Br	nt	nt	nt	2	-7	1	nt
O=S(=O)(c1ccc(Cl)c(NC(=S)N/N=C/c2c(F)cccc2F)c1)N1CCOCC1	-22	-1	2	2	-1	-1	nt
S=c1[nH]c2cc(Cl)ccc2s1	-10	6	-4	47*	-7	-6	7
S=C(NCCCN1CCOCC1)NCCCN1CCOCC1	1	-4	3	40*	4	2	58*
CCN1CCN(C(=S)c2ccc(OC)cc2)CC1	0	-3	-1	48*	2	5	37*
Cc1ccc(-c2cc(C(=O)N3CC(C)CC(C)C3)c3ccccc3n2)o1 (centres undefined)	-6	-1	3	64*	14	1	29*
NCCSSCCN	-4	3	-1	80*	-20	5	31*
CC(=O)C1C(=O)c2c(cccc2[N+](=O)[O-])C1=Nc1ccccc1C (centres undefined)	nt	-1	-9	3	6	3	nt
Cc1cccc(N=C2NC(=O)/C(=C/c3cccn3C)S2)c1C	5	-3	-2	-4	-3	-18	nt
O=C(N/N=C/c1sc2ccccc2c1O)c1ccccc1	29	3	nt	nt	nt	nt	nt
CCOc1ccccc1NC(=O)/C=C/C(N)=O	3	-6	2	61*	1	13	47*
COc1ccc(N2C(=O)CC(Sc3n[nH]c(-c4ccccc4)n3)C2=O)cc1 (centres undefined)	2	3	4	30*	0	14	75*
COc1ccc2ccccc2c1C1CC(=O)N2CN(C3CCCCC3)CSC2=C1C#N (centres undefined)	-26	0	4	20	23	-20	nt
CC(C)C[C@H]1COc2cc(N3CCSCC3)ccc2S(=O)(=O)N1C	nt	nt	nt	0	9	-2	nt
Cc1ccc(SC2CC(=O)N(c3ccc4c(c3)OCCO4)C2=O)cc1 (centres undefined)	1	-1	2	36*	2	1	26*
CCc1c(O)nc(SCC(=O)Nc2nc3ccccc3s2)n(-c2ccccc2)c1=O	1	6	3	38*	3	0	42*
O=c1c2ccccc2n(Cc2ccccc2)n1[C@@H](Cc1ccccc1)Cn1cc(C2CCCC2)nn1	nt	nt	nt	1	4	8	nt
CCOC(=O)CNc1nnc(SCC(=O)OCC)[nH]c1=O	1	0	7	59*	5	-2	54*
O=C(NCCc1ccccc1)OCc1cn(-c2cccc(Cl)c2)nn1	nt	nt	nt	3	-1	8	nt
Cc1ccc(Cn2nnc3c2-c2ccccc2S(=O)(=O)N(C2CC2)C3)cc1	nt	nt	nt	1	-2	-3	nt
O=C(CNc1nnnn1-c1ccccc1)N1CCCC1	nt	nt	nt	3	7	0	nt
SMILES	HTRA1 inh	PAD4 inh	TCR CD3 inh	PRMT1 inh	ABHD4 inh	SIAE inh	PRMT1 confirm
CN=CC1=C(O)c2ccccc2C1=O	3	-1	-9	-1	0	10	nt
C[C@@H]1Cc2cc(O)cc(O)c2C(=O)O1	nt	nt	nt	-4	6	3	nt
CCOC(=O)c1[nH]c(C)c(C(=O)N2CCN(c3ccccc3)CC2)c1C	-4	-6	8	-3	-1	1	nt
CCN(CC)C(=O)O[C@H]1CC[C@@]23CCCN2C(=O)CCC[C@H]3[C@H]1C	nt	nt	nt	-3	-2	5	nt
O=C(O)c1ccc(O)c2ncccc12	nt	nt	-4	8	3	2	nt
CCOC(=O)c1ccc(N=c2ssnc2Cl)cc1	1	nt	0	78*	4	8	89*
O=C(O)CCc1ccc(-c2cccs2)n1CCC(=O)O	2	-3	-7	16	9	-4	nt
CCOC(=O)c1sc(NNC(=O)c2ccc(F)cc2)nc1C	12	1	-12	42*	3	-5	2
COc1ccc2c(c1OC)C(=O)OC2C1c2c(cc3c(c2OC)OCO3)CCN1C (centres undefined)	3	0	-7	-3	1	1	nt
O=C(O)/C=C/C(=O)Nc1ccc(OC(F)(F)F)cc1Br	1	3	0	50*	7	-5	5
COC(=O)[C@]12C[C@H](CC(=O)NCCCN3CCCC3=O)C(=O)N(Cc3ccc4c(c3)OCO4)C1=C[C@H](COCc1ccccc1)O[C@@H]2C	nt	nt	-3	-1	6	-2	nt
COc1ccc(N2CCN(c3ncnc4scc(-c5ccc(F)cc5)c34)CC2)cc1	-8	-1	3	-2	5	10	nt
CCCCCCCCN1C(=O)[C@@H](CC(=O)NCCCN2CCCC2=O)C[C@@]2(C(=O)OC)C1=C[C@H](C(C)(C)C)O[C@@H]2C	nt	nt	-2	1	-7	7	nt
